Reference: ChEMBL document CHEMBL1150264, “Design and microwave-assisted synthesis of novel macrocyclic peptides active at melanocortin receptors: discovery of potent and selective hMC5R receptor antagonists” (J Med Chem, 2008)
Active and inactive are the calls of the source. The calls are words filed in the database; no cut-off is given here.

Assays:
Melanocortin receptor 3 [1] = molecular target: T1, Melanocortin receptor 3 (Homo sapiens, UniProt P41968); test: Displacement of [125I]-[Nle4, D-Phe7]alpha-MSH from human melanocortin 3 receptor expressed in HEK293 cells; assay type: cell-based
T1 sequence (P41968 whole entry): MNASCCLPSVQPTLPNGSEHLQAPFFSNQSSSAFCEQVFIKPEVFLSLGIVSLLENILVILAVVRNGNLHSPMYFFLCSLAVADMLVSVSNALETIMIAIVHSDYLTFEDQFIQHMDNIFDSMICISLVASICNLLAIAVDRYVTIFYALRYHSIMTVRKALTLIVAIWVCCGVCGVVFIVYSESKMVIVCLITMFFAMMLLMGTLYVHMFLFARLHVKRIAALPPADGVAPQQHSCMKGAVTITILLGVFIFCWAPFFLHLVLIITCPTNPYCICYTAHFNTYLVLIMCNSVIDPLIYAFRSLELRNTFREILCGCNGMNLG
Outline: (§1)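 Whole HEK293 cells stably expressing each hMCR, seeded 48 h before assay (50000 cells/well), washed in MEM with 25 mM bicarbonate. Cells incubated 40 min at 37 °C with unlabeled peptide plus [125I]-NDP-α-MSH (33.06 pM, 20000 cpm/well) in MEM, 25 mM HEPES pH 7.4, 0.2% BSA, 1 mM 1,10-phenanthroline, leupeptin, bacitracin. Cells washed, lysed with NaOH/Triton X-100, and gamma-counted. IC50 by nonlinear fit, two experiments in triplicate […].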

[2] = molecular target: T2, Melanocyte-stimulating hormone receptor (Homo sapiens, UniProt Q01726); test: Agonist activity at human melanocortin 1 receptor expressed in HEK293 cells assessed as cAMP accumulation; assay type: functional, cell-based
Outline: (§2)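 Stably transfected HEK293 cells seeded 48 h before assay (50000 cells/well), rinsed, preincubated 1 min at 37 °C in Earle's balanced salt solution with 0.5 mM IBMX, then given peptide at varying concentrations for 3 min at 37 °C. Stopped with ice-cold Tris/EDTA and boiling 7 min. cAMP measured by [3H]cAMP competition for PKA against a standard curve. EC50 by nonlinear least-squares fit, mean of two experiments in triplicate.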
Target sequence in this assay (Q01726 whole entry): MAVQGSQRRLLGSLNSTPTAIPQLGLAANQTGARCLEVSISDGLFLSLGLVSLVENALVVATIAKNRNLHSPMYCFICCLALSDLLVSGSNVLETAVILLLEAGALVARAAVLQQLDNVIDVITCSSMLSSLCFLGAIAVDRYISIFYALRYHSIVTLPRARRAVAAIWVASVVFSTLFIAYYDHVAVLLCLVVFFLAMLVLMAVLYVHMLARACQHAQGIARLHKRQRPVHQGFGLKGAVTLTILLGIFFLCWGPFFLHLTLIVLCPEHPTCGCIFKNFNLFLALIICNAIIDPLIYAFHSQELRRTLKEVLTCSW

Melanocortin receptor 5 [3] = molecular target: T3, Melanocortin receptor 5 (Homo sapiens, UniProt P33032); test: Displacement of [125I]-[Nle4, D-Phe7]alpha-MSH from human melanocortin 5 receptor expressed in HEK293 cells; assay type: cell-based; outline: as §1
T3 sequence (P33032 whole entry): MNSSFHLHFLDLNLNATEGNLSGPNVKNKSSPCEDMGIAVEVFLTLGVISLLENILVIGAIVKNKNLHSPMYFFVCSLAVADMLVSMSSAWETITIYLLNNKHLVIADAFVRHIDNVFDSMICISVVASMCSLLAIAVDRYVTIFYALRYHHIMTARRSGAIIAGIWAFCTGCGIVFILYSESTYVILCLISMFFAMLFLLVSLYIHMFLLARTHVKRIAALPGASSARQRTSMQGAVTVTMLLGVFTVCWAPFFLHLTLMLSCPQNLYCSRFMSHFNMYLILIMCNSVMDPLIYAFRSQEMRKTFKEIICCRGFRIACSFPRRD

[4] = molecular target: T2, Melanocyte-stimulating hormone receptor; test: Displacement of [125I]-[Nle4, D-Phe7]alpha-MSH from human melanocortin 1 receptor expressed in HEK293 cells; assay type: cell-based; outline: as §1
Target sequence in this assay (Q01726 whole entry): as the sequence (Q01726 whole entry) above

Melanocortin receptor 4 [5] = molecular target: T4, Melanocortin receptor 4 (Homo sapiens, UniProt P32245); test: Displacement of [125I]-[Nle4, D-Phe7]alpha-MSH from human melanocortin 4 receptor expressed in HEK293 cells; assay type: cell-based; outline: as §1
T4 sequence (P32245 whole entry): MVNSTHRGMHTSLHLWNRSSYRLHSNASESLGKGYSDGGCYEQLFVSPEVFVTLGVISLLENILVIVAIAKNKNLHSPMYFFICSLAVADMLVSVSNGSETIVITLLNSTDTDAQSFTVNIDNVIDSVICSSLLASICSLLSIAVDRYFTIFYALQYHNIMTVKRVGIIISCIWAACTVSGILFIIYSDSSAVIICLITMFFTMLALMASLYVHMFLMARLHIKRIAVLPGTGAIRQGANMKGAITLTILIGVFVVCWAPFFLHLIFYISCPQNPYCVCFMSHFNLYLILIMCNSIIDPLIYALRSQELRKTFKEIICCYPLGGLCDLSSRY

Melanocortin receptor 3 [6] = molecular target: T1, Melanocortin receptor 3; test: Agonist activity at human melanocortin 3 receptor expressed in HEK293 cells assessed as cAMP accumulation; assay type: functional, cell-based; outline: as §2
Melanocortin receptor 3 [7] = molecular target: T1, Melanocortin receptor 3; test: Agonist activity at human melanocortin 3 receptor expressed in HEK293 cells assessed as cAMP accumulation at 10 uM realtive to MT2; assay type: functional, cell-based
Outline: (§3)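 cAMP accumulation assay in stably transfected HEK293 cells: 0.5 mM IBMX preincubation, 3 min ligand exposure at 37 °C, [3H]cAMP/PKA binding read-out against a standard curve. The cAMP produced at 10 μM ligand is expressed as percent of that produced by 10 μM MT-II (% max effect).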

Melanocortin receptor 5 [8] = molecular target: T3, Melanocortin receptor 5; test: Agonist activity at human melanocortin 5 receptor expressed in HEK293 cells assessed as cAMP accumulation at 10 uM; assay type: functional, cell-based; outline: as §3
Melanocortin receptor 4 [9] = molecular target: T4, Melanocortin receptor 4; test: Displacement of [125I]-[Nle4, D-Phe7]alpha-MSH from human melanocortin 4 receptor expressed in HEK293 cells at 10 uM; assay type: cell-based
Melanocortin receptor 3 [10] = molecular target: T1, Melanocortin receptor 3; test: Displacement of [125I]-[Nle4, D-Phe7]alpha-MSH from human melanocortin 3 receptor expressed in HEK293 cells at 10 uM; assay type: cell-based
[11] = molecular target: T2, Melanocyte-stimulating hormone receptor; test: Agonist activity at human melanocortin 1 receptor expressed in HEK293 cells assessed as cAMP accumulation at 10 uM realtive to MT2; assay type: functional, cell-based; outline: as §3
Target sequence in this assay (Q01726 whole entry, looked up): as the sequence (Q01726 whole entry) above

Melanocortin receptor 4 [12] = molecular target: T4, Melanocortin receptor 4; test: Agonist activity at human melanocortin 4 receptor expressed in HEK293 cells assessed as cAMP accumulation at 10 uM realtive to MT2; assay type: functional, cell-based; outline: as §3
Melanocortin receptor 5 [13] = molecular target: T3, Melanocortin receptor 5; test: Agonist activity at human melanocortin 5 receptor expressed in HEK293 cells assessed as cAMP accumulation at 10 uM realtive to MT2; assay type: functional, cell-based; outline: as §3
Melanocortin receptor 4 [14] = molecular target: T4, Melanocortin receptor 4; test: Agonist activity at human melanocortin 4 receptor expressed in HEK293 cells assessed as cAMP accumulation at 10 uM; assay type: functional, cell-based; outline: as §3
[15] = molecular target: T2, Melanocyte-stimulating hormone receptor; test: Displacement of [125I]-[Nle4, D-Phe7]alpha-MSH from human melanocortin 1 receptor expressed in HEK293 cells at 10 uM; assay type: cell-based
Target sequence in this assay (Q01726 whole entry, looked up): as the sequence (Q01726 whole entry) above

Melanocortin receptor 3 [16] = molecular target: T1, Melanocortin receptor 3; test: Agonist activity at human melanocortin 3 receptor expressed in HEK293 cells assessed as cAMP accumulation at 10 uM; assay type: functional, cell-based; outline: as §3
Melanocortin receptor 5 [17] = molecular target: T3, Melanocortin receptor 5; test: Displacement of [125I]-[Nle4, D-Phe7]alpha-MSH from human melanocortin 5 receptor expressed in HEK293 cells at 10 uM; assay type: cell-based
[18] = molecular target: T2, Melanocyte-stimulating hormone receptor; test: Agonist activity at human melanocortin 1 receptor expressed in HEK293 cells assessed as cAMP accumulation at 10 uM; assay type: functional, cell-based; outline: as §3
Target sequence in this assay (Q01726 whole entry, looked up): as the sequence (Q01726 whole entry) above

Melanocortin receptor 5 [19] = molecular target: T3, Melanocortin receptor 5; test: Agonist activity at human melanocortin 5 receptor expressed in HEK293 cells assessed as cAMP accumulation; assay type: functional, cell-based; outline: as §2
Melanocortin receptor 4 [20] = molecular target: T4, Melanocortin receptor 4; test: Agonist activity at human melanocortin 4 receptor expressed in HEK293 cells assessed as cAMP accumulation; assay type: functional, cell-based; outline: as §2
Melanocortin receptor 5 [21] = molecular target: T3, Melanocortin receptor 5; test: Antagonist activity at human melanocortin 5 receptor expressed in HEK293 cells; assay type: functional, cell-based
Outline: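 Antagonism at hMC5R in the HEK293 cAMP assay (IBMX, 3 min at 37 °C, [3H]cAMP/PKA read-out). Four antagonist doses spanning 10−10 to 10−6 M were tested against MT-II agonist dose-response curves. pA2 derived by Schild analysis.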

Row | SMILES | IC50 (Melanocortin receptor 3 [1]) | EC50 [2] | IC50 (Melanocortin receptor 5 [3]) | IC50 [4] | IC50 (Melanocortin receptor 4 [5]) | EC50 (Melanocortin receptor 3 [6]) | Activity (Melanocortin receptor 3 [7]) | Activity (Melanocortin receptor 5 [8]) | Activity (Melanocortin receptor 4 [9]) | Activity (Melanocortin receptor 3 [10]) | Activity [11] | Activity (Melanocortin receptor 4 [12]) | Activity (Melanocortin receptor 5 [13]) | Activity (Melanocortin receptor 4 [14]) | Activity [18] | other results
1 | NC(=O)[C@@H]1CSc2ccc([N+](=O)[O-])cc2C(=O)N[C@@H](Cc2cnc[nH]2)C(=O)N[C@H](Cc2ccc3ccccc3c2)C(=O)N[C@@H](CCCN=C(N)N)C(=O)N[C@@H](Cc2c[nH]c3ccccc23)C(=O)N1 | 190 nM | > 10000 nM | 760 nM | 760 nM | – | – | – | – | – | – | – | – | – | – | – | –
2 | NC(=O)[C@@H]1CSc2ccc([N+](=O)[O-])cc2C(=O)N[C@@H](Cc2cnc[nH]2)C(=O)N[C@H](Cc2ccccc2)C(=O)N[C@@H](CCCN=C(N)N)C(=O)N[C@@H](Cc2ccc3ccccc3c2)C(=O)N1 | 610 nM | 71 nM | 340 nM | 180 nM | > 1000 nM | 56 nM | – | – | – | – | – | – | – | – | – | –
3 | N=C(N)NCCC[C@@H]1NC(=O)[C@@H](Cc2ccccc2)NC(=O)C2(Cc3ccccc3C2)NC(=O)c2cc([N+](=O)[O-])ccc2SC[C@@H](C(N)=O)NC(=O)[C@H](Cc2c[nH]c3ccccc23)NC1=O | – | > 1000 nM | 560 nM | > 1000 nM | – | > 5000 nM | 40% | inactive | inactive | inactive | 52% | 0% | 0% | inactive | – | –
4 | NC(=O)[C@@H]1CSc2ccc([N+](=O)[O-])cc2C(=O)N[C@@H](Cc2cnc[nH]2)C(=O)N[C@@H](Cc2ccc(N)cc2)C(=O)N[C@@H](CCCN=C(N)N)C(=O)N[C@@H](Cc2c[nH]c3ccccc23)C(=O)N1 | – | – | – | – | – | – | – | – | – | – | – | – | – | – | – | IC50 (Melanocortin receptor 3 [1]; hek293): > 1000 nM; EC50 ([2]; hek293): > 1000 nM; EC50 (Melanocortin receptor 3 [6]; hek293): 150 nM; IC50 ([4]; hek293): > 10000 nM
5 | N=C(N)NCCC[C@@H]1NC(=O)[C@@H](Cc2ccccc2)NC(=O)[C@H](CC2CCCCC2)NC(=O)c2cc([N+](=O)[O-])ccc2SC[C@@H](C(N)=O)NC(=O)[C@H](Cc2c[nH]c3ccccc23)NC1=O | > 1000 nM | 810 nM | 38 nM | > 2000 nM | – | > 4000 nM | > 100% | inactive | inactive | – | 92% | 0% | 0% | inactive | – | –
6 | N=C(N)NCCC[C@@H]1NC(=O)[C@@H](Cc2ccccc2)NC(=O)[C@H](Cc2cnc[nH]2)NC(=O)c2cc([N+](=O)[O-])ccc2SC[C@@H](C(N)=O)NC(=O)[C@@H](Cc2ccccc2)NC1=O | – | – | – | – | – | – | 0% | inactive | inactive | inactive | 0% | 0% | 0% | inactive | inactive | Activity [15]: inactive; Activity (Melanocortin receptor 3 [16]): inactive; Activity (Melanocortin receptor 5 [17]): inactive
7 | N=C(N)NCCC[C@@H]1NC(=O)[C@@H](Cc2ccccc2)NC(=O)[C@H](Cc2cnc[nH]2)NC(=O)c2cc([N+](=O)[O-])ccc2SC[C@@H](C(N)=O)NC(=O)[C@@H](Cc2c[nH]c3ccccc23)NC1=O | – | 100 nM | > 2000 nM | 1000 nM | > 1000 nM | – | 0% | inactive | – | inactive | 105% | 1% | 0% | inactive | – | Activity (Melanocortin receptor 3 [16]): inactive
8 | NC(=O)[C@@H]1CSc2ccc([N+](=O)[O-])cc2C(=O)N[C@@H](Cc2cnc[nH]2)C(=O)N[C@H](Cc2ccccc2)C(=O)N[C@@H](CCCN=C(N)N)C(=O)N[C@@H](Cc2c[nH]c3ccccc23)C(=O)N1 | 40 nM | 2 nM | 190 nM | 3.7 nM | 47 nM | 2 nM | – | – | – | – | – | – | – | – | – | EC50 (Melanocortin receptor 5 [19]): 44 nM; EC50 (Melanocortin receptor 4 [20]): 37 nM
9 | NCCC[C@@H]1NC(=O)[C@@H](Cc2ccccc2)NC(=O)[C@H](Cc2cnc[nH]2)NC(=O)c2cc([N+](=O)[O-])ccc2SC[C@@H](C(N)=O)NC(=O)[C@H](Cc2c[nH]c3ccccc23)NC1=O | – | – | – | – | – | – | 0% | inactive | inactive | inactive | 0% | 0% | 0% | inactive | inactive | Activity [15]: inactive; Activity (Melanocortin receptor 3 [16]): inactive; Activity (Melanocortin receptor 5 [17]): inactive
10 | N=C(N)NCCC[C@@H]1NC(=O)[C@H](Cc2ccc3ccccc3c2)NC(=O)[C@H](Cc2cnc[nH]2)NC(=O)c2cc([N+](=O)[O-])ccc2SC[C@@H](C(N)=O)NC(=O)[C@H](Cc2c[nH]c3ccccc23)NC1=O | – | – | – | – | – | – | 21% | inactive | – | – | 0% | 0% | 0% | inactive | inactive | pA2 (Melanocortin receptor 5 [21]): 8.3
11 | NC(=O)[C@@H]1CSc2ccc([N+](=O)[O-])cc2C(=O)N[C@@H](Cc2cnc[nH]2)C(=O)N[C@@H](Cc2ccc3ccccc3c2)C(=O)N[C@@H](CCCN=C(N)N)C(=O)N[C@@H](Cc2c[nH]c3ccccc23)C(=O)N1 | – | – | – | – | – | – | – | – | – | – | – | – | – | – | – | IC50 (Melanocortin receptor 3 [1]; hek293): > 1000 nM; IC50 (Melanocortin receptor 4 [5]; hek293): > 5000 nM; EC50 (Melanocortin receptor 3 [6]; hek293): 50 nM; IC50 (Melanocortin receptor 5 [3]; hek293): 130 nM; IC50 ([4]; hek293): > 2000 nM
12 | N=C(N)NCCC[C@@H]1NC(=O)[C@@H](Cc2ccccc2)NC(=O)[C@@H]2CCCN2C(=O)c2cc([N+](=O)[O-])ccc2SC[C@@H](C(N)=O)NC(=O)[C@H](Cc2c[nH]c3ccccc23)NC1=O | 380 nM | – | 58 nM | > 1000 nM | > 1000 nM | > 1000 nM | > 100% | inactive | – | – | 0% | 0% | 0% | inactive | inactive | –
